Reference: ChEMBL document CHEMBL3272014, “Synthesis and biological inactivity of some 4alpha,6-cyclo steroids” (1976)
Active and inactive are the calls of the source. The rule behind the calls is not given here.

Experiments:
Rattus norvegicus [1] = organism: Rattus norvegicus; assay: Antiandrogenicity in male rat assessed as inhibition of increase in levator ani weight using 1.2 mg testosterone at 10 mg; format: functional
Rattus norvegicus [2] = organism: Rattus norvegicus; assay: Antiandrogenicity in male rat assessed as inhibition of increase in seminal vesicle weight using 1.2 mg testosterone at 10 mg; format: functional
Rattus norvegicus [3] = organism: Rattus norvegicus; assay: Androgenicity in male rat at 10 mg; format: functional, organism-based
Rattus norvegicus [4] = organism: Rattus norvegicus; assay: Antiandrogenicity in male rat assessed as inhibition of increase in ventral prostate weight using 1.2 mg testosterone at 10 mg; format: functional, Prostate gland
Rattus norvegicus [5] = organism: Rattus norvegicus; assay: Antiandrogenicity in male rat assessed as inhibition of increase in seminal vesicle weight using 2.4 mg testosterone at 10 mg; format: functional
Rattus norvegicus [6] = organism: Rattus norvegicus; assay: Antiandrogenicity in male rat assessed as inhibition of increase in ventral prostate weight using 2.4 mg testosterone at 10 mg; format: functional, Prostate gland
Rattus norvegicus [7] = organism: Rattus norvegicus; assay: Antiandrogenicity in male rat assessed as inhibition of increase in levator ani weight using 2.4 mg testosterone at 10 mg; format: functional
Rattus norvegicus [8] = organism: Rattus norvegicus; assay: Androgenicity in male rat at 0.1 to 10 mg; format: functional, organism-based
Oryctolagus cuniculus [9] = organism: Oryctolagus cuniculus; assay: Antiprogestational activity in rabbit at 0.4 mg by anti-clauberg assay; format: functional, organism-based
Procedure, shortened: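 Rabbit anti-Clauberg (antiprogestational) assay: test steroid given at 20.0 mg against a progesterone challenge of 0.4 mg. Run by Mason Research Institute for the NIH Contraceptive Development Branch.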

Oryctolagus cuniculus [10] = organism: Oryctolagus cuniculus; assay: Progestational activity in rabbit at 0.1 to 10 mg by clauberg assay; format: functional, organism-based
Procedure, shortened: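 Clauberg assay in rabbits: progestational response scored after test steroid at dose levels of 0.1, 1.0 and 10.0 mg.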

C[C@]12CC[C@@H]3[C@H]4CCC(=O)[C@H]5C(C[C@H]3[C@@H]1CCC2=O)[C@@H]45 (stereo partly drawn)
inhibition (INH) (Rattus norvegicus [1]): <20% | inhibition (INH) (Rattus norvegicus [2]): <20% | Activity (Rattus norvegicus [3]): Active | inhibition (INH) (Rattus norvegicus [4]): <20%

CC(=O)O[C@H]1CC[C@H]2[C@@H]3CC4[C@@H]5[C@H]4C(=O)CC[C@]5(C)[C@H]3CC[C@]12C (stereo partly drawn)
inhibition (INH) (Rattus norvegicus [1]): <20% | inhibition (INH) (Rattus norvegicus [2]): <20% | inhibition (INH) (Rattus norvegicus [5]): <20% | inhibition (INH) (Rattus norvegicus [6]): <20% | inhibition (INH) (Rattus norvegicus [7]): <20% | Activity (Rattus norvegicus [8]): Active | inhibition (INH) (Rattus norvegicus [4]): <20%

CC(=O)[C@H]1CC[C@H]2[C@@H]3CCC4=CC(=O)CC[C@]4(C)[C@H]3CC[C@]12C
Activity (Oryctolagus cuniculus [9]): inactive

CC(=O)[C@H]1CC[C@H]2[C@@H]3CC4[C@@H]5[C@H]4C(=O)CC[C@]5(C)[C@H]3CC[C@]12C (stereo partly drawn)
Activity (Oryctolagus cuniculus [10]): inactive
